Assay [1] concerns PANC-1. As to the kind of experiment: Cytotoxicity against human PANC1 cells incubated in normal DMEM medium. The format is cell-based. An outline of the steps:
(§1)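 PANC-1 cells were exposed to a concentration series in nutrient-deprived medium (NDM; no glucose, amino acids or serum) and, in parallel, in complete DMEM. Survival was plotted against log concentration, and PC50, the concentration preferentially cytotoxic under starvation, was read from the curve.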

Assay [2] relates to PANC-1. Description: Anti-austerity activity against human PANC1 cells assessed as cell killing incubated in nutrient deprived medium. It is filed as functional. The method, boiled down: as §1
Assay [3] concerns PANC-1. As to the kind of experiment: Induction of cell death in human PANC1 cells assessed as cell shrinkage at 5 uM incubated in nutrient deprived medium measured every 10 mins for 12 hrs by live cell imaging analysis. It is filed as functional, cell-based.
The test system of assay [4] is PANC-1. Description: Induction of cell death in human PANC1 cells assessed as rounded cell morphology at 5 uM incubated for 24 hrs in nutrient deprived medium by ethidium bromide and acridine orange dye based phase contrast microscopy. It is filed as functional. The method, boiled down: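 PANC-1 cells treated in NDM for 24 h, then double-stained with ethidium bromide and acridine orange. They were imaged in fluorescence (green for live, red for dead or dying) and phase-contrast modes on a digital microscope, and morphology was judged against untreated controls.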

The subject of assay [5] is PANC-1. Description: Induction of cell death in human PANC1 cells assessed as swelling of cells at 5 uM incubated in nutrient deprived medium measured every 10 mins for 12 hrs by live cell imaging analysis. The format is functional, cell-based.
For assay [6], the system named is PANC-1. Description: Inhibition of cell migration in human PANC1 cells at 5 uM incubated in nutrient deprived medium measured every 10 mins for 24 hrs by live cell imaging analysis. The format is functional, cell-based.
The test system of assay [7] is PANC-1. Description: Induction of cell death in human PANC1 cells assessed as leakage of cytoplasmic content at 5 uM incubated in nutrient deprived medium measured every 10 mins for 12 hrs by live cell imaging analysis. The format is functional, cell-based.
Assay [8] has as its system PANC-1. As to the kind of experiment: Inhibition of colony formation in human PANC1 cells at 50 uM incubated for 10 days in nutrient deprived medium by crystal violet staining based assay. The format is functional, cell-based.
The test system of assay [9] is PANC-1. As to the kind of experiment: Inhibition of colony formation in human PANC1 cells incubated for 10 days in DMEM by crystal violet staining based assay.
For assay [10], the system named is PANC-1. Description: Selectivity index, ratio of IC50 for human PANC1 cells incubated in normal DMEM medium to PC50 for human PANC1 cells incubated in nutrient-deprived medium.
Assay [11] has as its system PANC-1. As to the kind of experiment: Induction of cell death in human PANC1 cells assessed as leakage of cytoplasmic content at 3 uM incubated in nutrient deprived medium measured every 10 mins for […] by live cell imaging analysis. It is filed as functional, cell-based. An outline of the steps: (§2)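 Cells were treated in NDM in a stage-top incubator at 37 °C under 5% CO2. Phase-contrast images were captured every 10 min for 24 h on a digital imaging system with a 10× objective. Cell mobility, shrinkage, swelling and leakage of cytoplasm were scored from the time-lapse record.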

The test system of assay [12] is PANC-1. As to the kind of experiment: Induction of cell death in human PANC1 cells assessed as rounded cell morphology at 3 uM incubated for 24 hrs in nutrient deprived medium by ethidium bromide and acridine orange dye based phase contrast microscopy. The format is functional. An outline of the steps: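 PANC-1 cells were held in NDM for 24 h with compound, alongside untreated controls, then double-stained with acridine orange and ethidium bromide. Imaging was in fluorescence (green AO marks live cells, red EB marks dead or dying cells) and in phase-contrast mode to assess morphology.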

The test system of assay [13] is PANC-1. Description: Induction of cell death in human PANC1 cells assessed as swelling of cells at 3 uM incubated in nutrient deprived medium measured every 10 mins for […] by live cell imaging analysis. It is filed as functional, cell-based. The method, boiled down: as §2
The test system of assay [14] is PANC-1. As to the kind of experiment: Induction of cell death in human PANC1 cells assessed as cell shrinkage at 3 uM incubated in nutrient deprived medium measured every 10 mins […] by live cell imaging analysis. It is filed as functional, cell-based. An outline of the steps: as §2
The test system of assay [15] is PANC-1. As to the kind of experiment: Inhibition of cell migration in human PANC1 cells at 3 uM incubated in nutrient deprived medium measured every 10 mins for 24 hrs by live cell imaging analysis. It is filed as functional, cell-based. The method, boiled down:
as §2

Assay [16] relates to PANC-1. As to the kind of experiment: Inhibition of colony formation in human PANC1 cells at 1.25 uM incubated for 10 days in DMEM by crystal violet staining based assay. The following applies: PANC-1, 240 h.

SMILES strings stand for the structures. Calls of active or inactive are those of the source. The rule behind the calls is not given here.

For orientation: IC50 means the concentration that gives 50% inhibition. A higher IC50 goes with weaker potency in that assay. By inhibition is commonly meant the drop in the measured response relative to a control, in per cent.

As to `CCC/C=C1/C(=O)C[C@H]2[C@@H]3CCC4=CC(=O)CC[C@]4(C)[C@H]3CC[C@]12C`, the IC50 in the assay on PANC-1 [1] was over 100 µM. Besides, the PC50 in the assay on PANC-1 [2] was 14 µM.
`CC/C=C1/C(=O)C[C@H]2[C@@H]3CCC4=CC(=O)CC[C@]4(C)[C@H]3CC[C@]12C`: in the assay on PANC-1 [1], the IC50 was over 100 µM. Moreover, the PC50 in the assay on PANC-1 [2] was found to be 50 µM.
In the case of `CC/C=C1\C(=O)C[C@H]2[C@@H]3CCC4=CC(=O)CC[C@]4(C)[C@H]3CC[C@]12C`, the IC50 with PANC-1 [1] was over 100 µM. Moreover, the PC50 in the assay with PANC-1 [2] was determined as 17 µM.
In the same order, the values of `CC[C@H]1C(=O)C[C@H]2[C@@H]3CC[C@H]4CC(=O)CC[C@]4(C)[C@H]3CC[C@]12C` are over 100 µM and 18 µM.
For `COc1cc(C[C@H]2C(=O)OC[C@@H]2Cc2ccc(OC)c(OC)c2)ccc1O` [ARCTIGENIN], in the assay on PANC-1 [2], the PC50 stood at 0.8 µM.
In the assay on PANC-1 [1], `C/C=C1/C(=O)C[C@H]2[C@@H]3CCC4=CC(=O)CC[C@]4(C)[C@H]3CC[C@]12C` [E-GUGGULSTERONE] had an IC50 of over 100 µM. Further, the PC50 in the assay with PANC-1 [2] was 42 µM.
As to `C/C=C1\C(=O)C[C@H]2[C@@H]3CCC4=CC(=O)CC[C@]4(C)[C@H]3CC[C@]12C` [GUGGULSTERONE], 42 µM corresponded to half-maximal inhibition in the assay with PANC-1 [1] (IC50). The PC50 with PANC-1 [2] came out at 37 µM.
`CC=C1CC[C@H]2[C@@H]3CCC4=CC(=O)CC[C@]4(C)[C@H]3CC[C@]12C` (mixture of isomers) had an IC50 in the assay on PANC-1 [1] of over 100 µM. For the same molecule, the outcome in the assay with PANC-1 [3], in the assay with PANC-1 [4], in the assay with PANC-1 [5] and with PANC-1 [7] was Active. For the same molecule, the Activity result with PANC-1 [2] was “Dose-dependent effect”. In addition, the inhibition result in the assay on PANC-1 [6] and in the assay on PANC-1 [8] was “Active” each time. Moreover, in the assay on PANC-1 [9], the inhibition result was “Dose-dependent effect”. In addition, in the assay with PANC-1 [10], the Ratio was 34.
On to `C/C=C1/C(=O)C[C@H]2[C@@H]3CC[C@H]4CC(=O)CC[C@]4(C)[C@H]3CC[C@]12C`, for which, in the assay on PANC-1 [1], the IC50 is over 100 µM. In addition, the PC50 in the assay with PANC-1 [2] is over 100 µM.
The molecule `COCCC/C=C1/C(=O)C[C@H]2[C@@H]3CCC4=CC(=O)CC[C@]4(C)[C@H]3CC[C@]12C` registered an IC50 in the assay with PANC-1 [1] of over 100 µM. Besides, the PC50 with PANC-1 [2] is 52 µM.
In the same order, the values of `CCC/C=C1\C(=O)C[C@H]2[C@@H]3CCC4=CC(=O)CC[C@]4(C)[C@H]3CC[C@]12C` are over 100 µM and 18 µM.
In the case of `C=C1C(=O)C[C@H]2[C@@H]3CCC4=CC(=O)CC[C@]4(C)[C@H]3CC[C@]12C`, the result in the assay on PANC-1 [11], in the assay on PANC-1 [12], in the assay on PANC-1 [13] and in the assay on PANC-1 [14] was Active. The molecule further displayed an IC50 in the assay on PANC-1 [1] of 11 µM. For the same molecule, the Activity result with PANC-1 [2] was “Dose-dependent effect”. Further, the PC50 in the assay on PANC-1 [2] was determined as 1.6 µM. The inhibition result in the assay with PANC-1 [15] was “Active”. The inhibition result in the assay on PANC-1 [9] is “Dose-dependent effect”. Further, in the assay on PANC-1 [10], the Ratio is listed as 6.5. The inhibition at 1.25 µM in the assay on PANC-1 [16] came out at 100%.

(Values after ChEMBL document CHEMBL4627282, “Synthesis of guggulsterone derivatives as potential anti-austerity agents against PANC-1 human pancreatic cancer cells” (Bioorg Med Chem Lett, 2020).)
